Compound activity: PubChem BioAssay, several laboratories
Most compounds without a hit are left out; they make up all but 1.7% or so of the library.
TbMetRS inhib: blocks T. brucei methionyl-tRNA synthetase activity; purified T. brucei MetRS, ATP depletion, Kinase-Glo luminescence; inhibition, % at 11.9 µM; 0.4% of 360,000 active; AID 624268;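 active means inhibition above a per-plate cutoff of the control wells' mean inhibition plus 3 SD, cut at about 5.5% in these data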;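 further: 0% = DMSO wells median and 100% = median of wells with control inhibitor compound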
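technique = Kinase-Glo luminescence, ATP depletion format | system = purified MetRS (methionyl-tRNA synthetase) enzyme from Trypanosoma brucei | timing = 15 min preincubation, 2 h reaction, all 25 °C | evaluation = percent inhibition versus plate control medians | dosing = single dose, 11.9 µM final nominal, 0.9% final DMSO | also added = substrates ATP, L-methionine and bulk Escherichia coli tRNA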
IDE act: IDE (human) activation, cell-based; P14735; HEK cells, FAbeta-B cleavage, fluorescence polarization; 0% vehicle, 100% cell-free pure enzyme wells; activation, % at 5.96 µM; 0.073% of 340,000 active; AID 493087;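 active means activation above the mean of all tested compounds plus 3 SD, set per screening campaign, cut at about 17% in these data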
HNF4A DNA FP: change in binding of human HNF4 alpha to DNA | HNF4a-FITC DNA binding, fluorescence polarization, 1 h | activity change, % at 10 µM | 0.3% of 360,000 active | AID 1224865; in the data active means activity change above about 30%, passing the limit was not always enough
TPT1 inhibitor: C. albicans TPT1 enzyme inhibition; recombinant caTPT1, FP RNA substrate dephosphorylation; inhibition, % at 5 µM; 0.81% of 300,000 active; AID 1962;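 active means inhibition above the mean of all tested compounds plus 3 SD, set per screening campaign, cut at about 24% in these data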;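 further: plate controls were DMSO alone for no effect and ferristatin control at 100 nM for full effect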
CSN inh: inhibitors of human CSN-mediated cullin deneddylation; Q92905; Purified CSN, SCF-Nedd8-OG deneddylation, fluorescence polarization; inhibition, % at 12.5 µM; 0.38% of 360,000 active;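 active means pattern-corrected inhibition above about 35%, with an unprinted fluorescence ratio check between 0.5 and 1.5, limit read from the data, passing the limit was not always enough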;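 further: 0% = enzyme with substrate and 100% = substrate without enzyme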
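Assay system: purified human Csn5 enzyme expressed in HEK293T cells; Input: 0.24 nM Csn5 enzyme, final concentration; Reagent: 10 nM SCFSkp2-Nedd8OG; Compound dosing: 12.5 µM single point; Times: reaction 90 min, room temperature; Technique: fluorescence polarization readout.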
IDE inh: inhibits human insulin-degrading enzyme in HEK cells; P14735; FAbetaB cleavage, fluorescence polarization; inhibition, % at 5.59 µM; 0.41% of 320,000 active;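 active means percent inhibition above the average of all tested compounds plus 3 SD, set per screening campaign, cut at about 16% in these data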;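 further: IDE supplied by intact live HEK cells; FP after avidin binding of uncleaved biotin substrate so inhibition keeps polarization high; 0% = DMSO wells and 100% = 60 µM reference IDE inhibitor Ii1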
caTPT1 confirm: TPT1 (C. albicans) inhibition, confirmation; shares compounds with TPT1 inhibitor; recombinant caTPT1, fluorescence polarization, RNase T1 coupled; inhibition, % at 5 µM; 74% of 2,400 active;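 active means inhibition above the primary screen limit, the mean inhibition of all tested compounds plus 3 SD, cut at about 25% in these data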
RNase T1 inh: blocks Aspergillus oryzae RNase T1, a TPT1 counter-screen | shares compounds with TPT1 inhibitor | RNase T1 cleavage, fluorescence polarization, 1536-well | inhibition, % at 5 µM | 83% of 2,400 active | AID 2153;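 active means inhibition above the solvent-only control well mean plus 3 SD, limit set per screening run, cut at about 23% in these data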;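 further: plate controls were DMSO wells with enzyme for no effect and wells without RNase T1 for full effect; inhibitors block cleavage so intact labeled substrate keeps polarization high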
IDE cell inh cf: confirmation of human insulin-degrading enzyme inhibitors in cells | shares compounds with IDE inh | HEK cells, FAbetaB cleavage, fluorescence polarization | AID 435028 | 51% of 1,200 active | inhibition, % at 5.59 µM;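 active means mean inhibition across triplicate wells above the cutoff set by the earlier primary insulin-degrading enzyme screen, cut at about 16% in these data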;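 further: 0% = DMSO wells and 100% = 60 µM reference IDE inhibitor Ii1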
HEK cytotox: kills HEK cells in IDE inhibitor counter-screen. inhibition, % at 5.59 µM. HEK293 cytotoxicity, ATP luminescence. AID 449730. shares compounds with IDE inh. 28% of 1,200 active; in the data active means inhibition above about 22%;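 further: 0% = vehicle wells and 100% = reference cytotoxic drug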
CSN5 deneddyl: Csn5 (human) deneddylation inhibition, single-concentration validation; shares compounds with CSN inh; Csn5 deneddylation of SCF-Nedd8OG, fluorescence polarization, 90 min; inhibition, % at 16.6 µM; 62% of 540 active; AID 720654; in the data active means inhibition above about 50%;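 further: 0% = DMSO with enzyme and 100% = no enzyme wells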
MMP2 cntr CSN: MMP-2 (human) inhibition, counter-screen for CSN hits; shares compounds with CSN inh; recombinant MMP-2, FRET substrate fluorescence, 60 min; inhibition, % at 16.6 µM; 33% of 540 active;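 active means corrected plate-normalized z-score of 5 or more, or -5 or less, or inhibition of 15% or more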;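 further: plate controls were DMSO wells with enzyme for no effect and buffer wells lacking MMP-2 for full effect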
Thrombin cntr: blocks bovine thrombin in a CSN deneddylation counter-screen; shares compounds with CSN inh; bovine thrombin cleavage of Ub4-pepOG, fluorescence polarization; inhibition, % at 16.6 µM; 49% of 540 active;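 active means inhibition at or above a set limit, with a fluorescence interference ratio between 0.5 and a set maximum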
Target sequence (P00735 whole entry, looked up): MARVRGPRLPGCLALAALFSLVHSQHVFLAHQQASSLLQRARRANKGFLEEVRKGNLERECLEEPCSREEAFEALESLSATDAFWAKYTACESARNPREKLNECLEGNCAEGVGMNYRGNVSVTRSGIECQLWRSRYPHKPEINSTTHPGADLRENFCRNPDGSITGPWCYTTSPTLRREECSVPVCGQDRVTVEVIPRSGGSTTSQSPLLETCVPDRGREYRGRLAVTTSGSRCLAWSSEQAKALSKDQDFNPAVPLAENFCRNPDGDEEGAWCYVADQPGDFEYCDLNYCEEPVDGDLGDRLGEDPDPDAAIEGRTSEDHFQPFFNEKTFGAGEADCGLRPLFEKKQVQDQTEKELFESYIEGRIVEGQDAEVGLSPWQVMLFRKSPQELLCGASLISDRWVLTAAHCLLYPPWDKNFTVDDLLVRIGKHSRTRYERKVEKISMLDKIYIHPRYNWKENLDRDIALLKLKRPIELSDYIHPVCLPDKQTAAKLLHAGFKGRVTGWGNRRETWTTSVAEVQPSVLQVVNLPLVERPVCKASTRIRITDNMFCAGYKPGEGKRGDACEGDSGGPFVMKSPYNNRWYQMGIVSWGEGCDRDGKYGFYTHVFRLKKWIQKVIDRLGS
Active calls of the source: *; · = not tested or not shown; + = active, no number.

SMILES | TbMetRS inhib | IDE act | HNF4A DNA FP | TPT1 inhibitor | CSN inh | IDE inh | caTPT1 confirm | RNase T1 inh | CSN5 deneddyl | MMP2 cntr CSN | Thrombin cntr | others
CSc1ncccc1C(=O)OCC(=O)NCc1ccc2c(c1)OCO2 | 1 | 1 | -2 | -3 | 1 | 3 | · | · | · | · | ·
COc1cc(/C=C(\C#N)C(=O)c2ccc(O)c(O)c2)cc(I)c1O | 2 | -21 | 110 | 129* | + | 3 | 180* | 161* | 19 | -106* | 57
CCCCC(CC)CO (stereo not given) | 0 | 7 | 0 | · | -2 | 7 | · | · | · | · | ·
CCOC(=O)C1=C(C)N=c2s/c(=C/c3ccc(OCC(=O)O)c(OC)c3)c(=O)n2C1c1ccc(Cl)cc1 (stereo not given) | -1 | -4 | 17 | 42* | 40* | 11 | 60* | 72* | 85* | 3 | 14
CCN(CC)c1ccc(-c2sc(Nc3ccccc3)n[n+]2-c2ccc(F)cc2)cc1 | 0 | -7 | 148 | 95* | 65* | 2 | 120* | 117* | 146* | 6 | -29
COc1cc(/C=C2\SC(=S)N(NC(=O)c3ccc(O)c(OC)c3)C2=O)ccc1O | 0 | -106 | 59* | 35* | 64* | 109* | 44* | 58* | 90* | -5 | 80* | IDE cell inh cf=89*;HEK cytotox=9
O=S(=O)(NC1CC1)c1ccc(S(=O)(=O)N2CCc3ccccc32)cc1 | -1 | -1 | -1 | 1 | -2 | -2 | · | · | · | · | ·
O=C1c2ccccc2C(=O)N1Cc1ccco1 | 0 | 4 | 1 | -5 | 2 | 0 | · | · | · | · | ·
CC(=O)Nc1ccc(NC(=O)CSc2ccc3nnc(-c4cccnc4)n3n2)cc1 | 0 | 5 | -3 | 0 | 4 | 4 | · | · | · | · | ·
O=C(C1=C(O)C(=O)N(CCCn2ccnc2)C1c1cccc(Br)c1)c1ccco1 (stereo not given) | 0 | 3 | -1 | 8 | 1 | 3 | · | · | · | · | ·
CCN1CCc2c(sc(NC(=O)c3cc4ccccc4cc3OC)c2C(N)=O)C1 | -1 | -3 | 37* | 46* | 38* | 1 | 40* | 46* | 56* | -3 | 9
Cc1cc(/C=C2/SC(=S)N(c3cccc(Cl)c3)C2=O)c(C)n1-c1cccnc1 | -1 | 3 | 43* | 114* | 47* | 4 | 88* | 99* | 128* | -1 | 8
Cc1ccc2c(nc3s/c(=C\c4ccc(-c5ccccc5C(=O)O)o4)c(=O)n32)c1C | -1 | -5 | 83 | 116* | 102* | 2 | 138* | 130* | -27 | -27 | 18
Cc1cc(/C=C2\SC(=S)NC2=O)c(C)n1-c1cccc(O)c1 | 0 | -6 | 97* | 90* | 66* | 13 | 85* | 98* | 37 | 19* | 66*
CC(C)COC(=O)N(C)C[C@@H]1OCc2cnnn2CCCC(=O)N([C@@H](C)CO)C[C@H]1C | -1 | · | 1 | · | 6 | · | · | · | · | · | ·
